Bioassay records from PubChem.
Sampled rows, rich in hits. Any-hit rate of the full collection: about 1.8%.
CHRM5 agonist – CHRM5 agonism in calcium assay. P08912. CHO-K1 hM5 cells, Fluo-8 calcium fluorescence; 0% DMSO wells, 100% maximal acetylcholine response. activation, % at 3 µM. 360,000 compounds, 0.19% hits;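 active = activation above the run's mean over test compounds plus 3 SD, cut at about 23% in these data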;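 note: signal is peak over basal fluorescence ratio across the kinetic read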
CHRM4 agonist – CHRM4 agonism in calcium assay; P08173; CHO-K1 hM4/Gqi5, Fluo-8 calcium fluorescence; vehicle 0%, full acetylcholine response 100%; activation, % at 3 µM; 360,000 compounds, 0.14% hits; AID 624127;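 active = activation above the run mean over all test wells plus 3 SD, cut at about 32% in these data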;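 note: peak over basal fluorescence ratio per well then scaled between controls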
Target sequence (P08173 whole entry, looked up): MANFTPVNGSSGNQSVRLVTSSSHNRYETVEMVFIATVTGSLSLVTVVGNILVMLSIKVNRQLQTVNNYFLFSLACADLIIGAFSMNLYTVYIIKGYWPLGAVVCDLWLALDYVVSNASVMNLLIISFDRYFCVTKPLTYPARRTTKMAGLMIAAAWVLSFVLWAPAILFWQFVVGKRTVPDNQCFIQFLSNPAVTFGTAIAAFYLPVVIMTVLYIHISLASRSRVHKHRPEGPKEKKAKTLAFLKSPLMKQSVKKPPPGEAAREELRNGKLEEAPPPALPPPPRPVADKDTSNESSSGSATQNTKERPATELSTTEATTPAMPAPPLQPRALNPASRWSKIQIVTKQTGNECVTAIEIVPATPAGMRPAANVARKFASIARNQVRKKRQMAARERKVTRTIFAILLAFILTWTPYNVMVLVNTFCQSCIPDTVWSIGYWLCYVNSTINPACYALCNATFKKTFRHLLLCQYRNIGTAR
CHRM4 PAM – potentiates acetylcholine response at human M4 receptor | CHO-K1 hM4/Gqi5, Fluo-8 calcium fluorescence, ACh EC20; 0% = ACh EC20, 100% = maximal ACh | P08173 | activation, % at 3 µM | 360,000 compounds, 0.4% hits;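 active = activation above its plate's cutoff, the mean activation of sample wells plus 3 SD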
M5 PAM – CHRM5 positive allosteric modulation; P08912; CHO-K1 hM5, Fluo-8 calcium, ACh EC20 PAM; 0% = ACh EC20, 100% = ACh EC100; activation, % at 3 µM; 360,000 compounds, 0.3% hits;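 active = activation above the run cutoff, the mean activation of all test compounds plus 3 SD, cut at about 18% in these data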
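Assay system: CHO-K1 hM5 cells. Also added: acetylcholine at EC20 concentration, added after compound. Dosing: 3 µM, single dose. Times: compound preincubation 140 s before EC20 acetylcholine addition. Signal: Fluo-8 calcium fluorescence. Measure: % activation relative to EC20 and EC100 ACh responses. Repeats: singlicate, one well per test compound.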
M5 antag – CHRM5 antagonism in calcium assay. CHO-hM5 cells, Fluo-8 calcium fluorescence, ACh EC80. inhibition, % at 3 µM. 360,000 compounds, 0.59% hits. AID 624040;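 active = inhibition above a per-plate cutoff, the mean of that plate's test compounds plus 3 SD, cut at about 27% in these data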
M4 antag – antagonists of human muscarinic M4 receptor (CHRM4); CHO-hM4 cells, ACh EC80, Fluo-8 calcium fluorescence; inhibition, % at 3 µM; 360,000 compounds, 0.73% hits; AID 624125; P08173;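 active = inhibition above its plate's cutoff, the mean inhibition of sample wells plus 3 SD, cut at about 27% in these data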
Of the large screens only hits and unclear results are named; the others gave an inactive call; ! = repeats disagree.

CCn1c(=O)c(C(=O)NNC(=O)c2ccccc2Cl)c(O)c2ccccc21	CHRM4 agonist 54.4
CC(C)CN(Cc1c(O)ccc2c3c(c(=O)oc12)CCC3)CC(C)C	M4 antag 28.1
CC(C)Cc1ccc(C(C)C(=O)Nc2ccc(O)cc2)cc1 (stereo unspecified)	CHRM5 agonist 44, CHRM4 agonist 79, M5 antag 27, M4 antag 34
O=C(Cn1nnc(-c2ccc(CN3CCOCC3)cc2)n1)N(c1ccccc1)c1ccccc1	M5 PAM 23
COc1ccc(Cl)cc1NC(=O)CN(C)C(=O)c1n[nH]c2ccccc12	none
CC1CCC(C(C)C)C(OC(=O)C[n+]2cccc(C(N)=O)c2)C1 (stereo unspecified)	none
COc1ccc2sc(C)nc2c1NC(C)=O	none
NC(=O)C1CC(=O)N(c2ccc(OCc3ccc(Cl)c(Cl)c3)cc2)C1 (stereo unspecified)	M5 antag 28
CCOC(=O)Cc1nn(Cc2ccccc2)c(=O)c2ccccc12	none
NCc1csc(Nc2ncccn2)n1	none
O=C(c1cnn2c(C(F)F)cc(C3CC3)nc12)N1CCc2ccccc2C1	none
Nc1ccc(/C=C/C(=O)c2cccs2)cc1	CHRM5 agonist 33.4
COC(=O)c1ccc(OCC2c3cc(OC)c(OC)cc3CCN2C(=O)c2ccco2)cc1 (stereo unspecified)	M4 antag 29.7
CCn1c(SCC(=O)Nc2ccccc2)nc2c1c(=O)n(C)c(=O)n2C	M5 PAM 18.3
Cc1ccc(C2N(C)c3ccccc3-c3nc4ccccc4n32)o1 (stereo unspecified)	none
c1ccc(Nc2nc(-c3ccccn3)cs2)cc1	none
CCCCn1c(=O)[nH]c(=O)c2c1nc(-c1cc3c(cc1Br)OCO3)n2C	none
NNC(=O)c1nc(Cl)c(Cl)c(N)c1Cl	none
Cc1ccc(-n2ncc(C#N)c2/N=C/N2CCOCC2)cc1	CHRM4 PAM 21.6
CCCCCNC(=O)C(c1ccc(C(F)(F)F)cc1)n1c(=O)c(-c2ccco2)nc2ccccc21 (stereo unspecified)	none
Cc1c(/C=N/NC(=O)c2cc(=O)[nH]c(=O)[nH]2)c2ccccn2c1C(=O)c1ccccc1	none
O=C(CN1CCOCC1)Nc1nc2cc([N+](=O)[O-])ccc2s1	CHRM4 PAM 27
Cc1cc(C(=O)CCC(=O)NC(C)c2ccc(S(N)(=O)=O)cc2)c(C)s1 (stereo unspecified)	none
NCC(c1ccc(Cl)cc1Cl)c1c[nH]c2ccccc12 (stereo unspecified)	CHRM4 agonist 35.3
COc1ccc(C)cc1S(=O)(=O)N1CCC(C(=O)NC2CCCC2)CC1	CHRM4 PAM 20.3
O=C(OCc1ccc(Br)cc1F)c1cc2ccccc2oc1=O	none
O=C(NNC1CC(=O)N(c2ccc(Br)cc2)C1=O)c1cccs1 (stereo unspecified)	M4 antag 30
CC(C)N1CN(c2ccccc2)C(=S)N(c2ccccc2)C1	CHRM4 PAM 18.0
O=C1c2ccccc2C(=O)N1Cc1ccco1	none
O=c1ccc2c(-c3ccccc3)c3ccc(O)cc3oc-2c1	CHRM5 agonist 797, CHRM4 agonist active, M5 antag 86, M4 antag 86
Cc1cccc(NC(=O)CSCc2nc3c(nnn3Cc3ccc(F)cc3)c(=O)[nH]2)c1C	none
C[C@@H](NC(=O)c1nc[nH]c1C(=O)OCc1ccccc1)c1ccccc1	none
CCNS(=O)(=O)c1ccc(CCC(=O)Nc2ccc(C(=O)OC)cc2)cc1	CHRM4 PAM 29
Cc1ncc(CN2CCCC(C(=O)Nc3ccc(-c4cccc(F)c4)cc3)C2)n1C (stereo unspecified)	M4 antag 33
O=c1c2ccccc2nc(/C=C/c2ccccc2)n1CCCO	none
O=S(=O)(/N=C(/Nc1cccc2ccccc12)c1ccccc1)c1ccc(Br)cc1	none
Cc1cccc(C(=O)Nc2ccccc2C(=O)OCC(=O)Nc2ccc(C#N)cc2)c1	M5 antag 27.8
CN(C(=O)COC(=O)C1c2ccccc2Oc2ccccc21)C1CCS(=O)(=O)C1 (stereo unspecified)	M4 antag 95
Cc1cc(C)c(C)c(S(=O)(=O)NC(C(=O)NCCc2ccco2)C(C)C)c1C (stereo unspecified)	none
COc1ccc(C(=O)N2CCN(S(=O)(=O)c3ccc4c(c3)OCCO4)CC2)cc1OC	none
Cc1ccnc2nc(C(=O)OCC(=O)N(C)C3CCCCC3)nn12	none
CCOC(=O)N1CCC(N(CCN(C)C)C(=S)Nc2ccccc2OC)CC1	none
CC(=O)Nc1ccc(S(=O)(=O)n2cnc(C)c2)cc1	none
CSCc1ccc(C(=O)N2CCC(N3CCC(C(=O)NC(C)C)CC3)CC2)o1	none
O=C1[C@H]2[C@@H](c3ccc(F)cc3)N3C(=O)N(c4ccc(Br)cc4)C(=O)[C@@]3(Cc3ccccc3)[C@H]2C(=O)N1C1CCCCC1	none
O=C(Nc1cc(C2CC2)nn1-c1ccccc1)c1ccc(F)cc1	none
C[C@H](OC(=O)c1[nH]cnc1C(=O)N1CCN(C(=O)OC(C)(C)C)CC1)c1ccccc1	none
COc1ccc(NC(=S)Nc2cccc([N+](=O)[O-])c2)cc1	none
NC(=O)N1N=C2/C(=C/c3ccccc3)CCCC2C1c1ccccc1 (stereo unspecified)	none
O=S(=O)(NCC1CCCO1)c1ccc(-c2ccc(S(=O)(=O)NCC3CCCO3)cc2)cc1 (stereo unspecified)	M5 antag 35.3
CCN(CC)c1ccc(/C=C(/C#N)c2nc3ccccc3[nH]2)c(OC(C)C)c1	CHRM4 agonist 56.9
O=C1NC[C@H](c2ccccc2)OC(=O)[C@H](Cc2ccc(F)cc2)CC/C=C/C[C@H]1CC(=O)N(CCO)Cc1ccccc1	M4 antag 27
Cc1cc(C)nc(/N=C(\N)Nc2cccc(OCc3ccccc3)c2)n1	CHRM5 agonist 39, CHRM4 agonist 81, M5 antag 29, M4 antag 68
CCOc1ccc(N/C(=N/c2nc(C)cc(C)n2)NC(=O)CC)cc1	none
COC(=O)C[C@H]1C=C[C@@H](NC(=O)C2CC2)[C@@H](CO)O1	M5 PAM 20
CCOC(=O)C1=C[C@@H](CC)N(S(=O)(=O)c2ccc(C)cc2)[C@H]1c1ccccc1	none
Cc1cc(=O)n(C2CCS(=O)(=O)C2)[nH]1 (stereo unspecified)	none
COc1cccc(N2CCN(c3ncnc4c3cnn4-c3ccc(C)cc3C)CC2)c1	M5 antag 47, M4 antag 47
CN(C)/C=C(\C#N)C(=O)N/N=C/c1ccccc1	M5 PAM 18
OC(CNCCC1C=Nc2ccccc21)Cn1c2ccc(Cl)cc2c2cc(Cl)ccc21 (stereo unspecified)	M4 antag 37
